# Measurements as given in ChEMBL document CHEMBL4229422, “Synthesis and pharmacological evaluation of pyrazolo[4,3-c]quinolinones as high affinity GABAA-R ligands and potential anxiolytics” (Bioorg Med Chem, 2018).
# Active and inactive are the calls of the source. The calls are words filed in the database; no cut-off is given here.
# What was measured:
# [1] = Displacement of [3H]-FNZ from benzodiazepine binding site of GABAA receptor in bovine synaptosomal membranes after 1 hr by scintillation counting method; format: cell membranes, Bos taurus
# [2] = test system: Rattus norvegicus; assay: Anxiogenic activity in Wistar rat assessed as reduction in time spent on open arms at 0.25 to 0.5 mg/kg, ip administered 30 mins prior to testing measured for 5 mins by elevated plus-maze test; format: functional, organism-based
# Summary of the method: (§1)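 Adult male Wistar rats (65–75 days, 280–320 g), group-housed, 12 h light–dark, 21-22 °C, handled on four days beforehand. Doses of 0.25, 0.5, 1 and 3 mg/kg were dissolved in propylenglycol, diluted in aqueous 0.6 % v/v Tween 80 and given ip 30 min before the EPM. Vehicle controls received the same mixture. Behaviour was recorded 5 min as % time in open arms relative to open plus closed arms. About 7 rats per dose, mean ± S.E.M., ANOVA.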
# [3] = test system: Rattus norvegicus; assay: Toxicity in Wistar rat assessed as change in locomotor activity at 0.25 to 3 mg/kg, ip administered 30 mins; format: organism-based; settings: in vivo, 0.5 h
# Summary of the method: (§2)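 Locomotor or exploratory activity was scored as the number of closed-arm entries during the 5 min EPM session. Male Wistar rats (280–320 g) received 0.25–3 mg/kg ip 30 min beforehand, in propylenglycol diluted with 0.6 % v/v Tween 80. Vehicle-injected controls were included. About 7 rats per dose, ANOVA.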
# [4] = test system: Rattus norvegicus; assay: Anxiolytic activity in Wistar rat assessed as increase in time spent on open arms at 0.5 mg/kg, ip administered 30 mins prior to testing measured for 5 mins by elevated plus-maze test; format: functional, organism-based; summary of the method: as §1
# [5] = test system: Rattus norvegicus; assay: Anxiogenic activity in Wistar rat assessed as reduction in time spent on open arms at 0.25 to 3 mg/kg, ip administered 30 mins prior to testing measured for 5 mins by elevated plus-maze test; format: functional, organism-based; summary of the method: as §1
# [6] = test system: Rattus norvegicus; assay: Anxiolytic activity in Wistar rat assessed as time spent on open arms at 1 mg/kg, ip administered 30 mins prior to testing measured for 5 mins by elevated plus-maze test (reference value: 20%); format: functional; summary of the method: as §1
# [7] = test system: Rattus norvegicus; assay: Toxicity in Wistar rat assessed as change in locomotor activity at 1 mg/kg, ip administered 30 mins; format: organism-based; settings: in vivo, 0.5 h; summary of the method: as §2
IC50 [1],Ki [1],Structure (SMILES),other results
0.823 nM,0.437 nM,O=c1c2c[nH]c3ccc(Br)cc3c-2nn1-c1ccccc1,Activity [2]: Active
0.326 nM,0.173 nM,COc1ccc(-n2nc3c4cc(Br)ccc4[nH]cc-3c2=O)cc1,Activity [3]: Non-Toxic; Activity [4]: Active
0.589 nM,0.313 nM,Cc1ccc2[nH]cc3c(=O)n(-c4ccccc4)nc-3c2c1,–
0.37 nM,0.196 nM,Cc1ccc2[nH]cc3c(=O)n(-c4ccccc4F)nc-3c2c1,–
1.5 nM,0.797 nM,COc1ccc2[nH]cc3c(=O)n(-c4ccccc4F)nc-3c2c1,–
1.84 nM,0.98 nM,COc1ccc2[nH]cc3c(=O)n(-c4ccc(F)cc4)nc-3c2c1,–
1.15 nM,0.612 nM,Cc1ccc2[nH]cc3c(=O)n(-c4ccc(F)cc4)nc-3c2c1,–
1.47 nM,0.78 nM,O=c1c2c[nH]c3ccc(Br)cc3c-2nn1-c1ccc(F)cc1,Activity [5]: Active; Activity [3]: Toxic
0.542 nM,0.288 nM,COc1ccc(-n2nc3c4cc(C)ccc4[nH]cc-3c2=O)cc1,Activity [6]: 50%; Activity [7]: Non-Toxic
